From ChEMBL document CHEMBL2010643 (Bioorg Med Chem Lett, 2012)
Active and inactive are the calls of the source. No cut-off for these calls is given here.

Experiments:
[1] = target: Dual specificity tyrosine-phosphorylation-regulated kinase 2 (Homo sapiens) (UniProt Q92630); experiment: Inhibition of DYRK2 assessed as residual activity at 10 uM relative to control
[2] = target: Dual specificity mitogen-activated protein kinase kinase 2 (Homo sapiens) (UniProt P36507); experiment: Inhibition of MKK2 assessed as residual activity at 10 uM relative to control
Dual specificity mitogen-activated protein kinase kinase 2 (Homo sapiens), sequence (P36507 whole entry): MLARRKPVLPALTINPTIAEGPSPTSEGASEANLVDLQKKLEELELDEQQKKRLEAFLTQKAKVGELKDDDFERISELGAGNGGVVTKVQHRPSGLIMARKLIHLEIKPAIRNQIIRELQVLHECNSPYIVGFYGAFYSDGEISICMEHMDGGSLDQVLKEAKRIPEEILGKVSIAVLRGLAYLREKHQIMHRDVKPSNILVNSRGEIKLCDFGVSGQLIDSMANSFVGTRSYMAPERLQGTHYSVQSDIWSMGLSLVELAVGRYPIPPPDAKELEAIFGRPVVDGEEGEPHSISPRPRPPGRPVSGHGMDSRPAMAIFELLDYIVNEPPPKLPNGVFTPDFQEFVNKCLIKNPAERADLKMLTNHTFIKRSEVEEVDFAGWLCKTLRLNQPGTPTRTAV

[3] = target: MAP kinase-interacting serine/threonine-protein kinase 2 (Homo sapiens) (UniProt Q9HBH9); experiment: Inhibition of MNK2 assessed as residual activity at 10 uM relative to control
[4] = target: Serine/threonine-protein kinase PAK 4 (Homo sapiens) (UniProt O96013); experiment: Inhibition of PAK4 assessed as residual activity at 10 uM relative to control
Serine/threonine-protein kinase PAK 4 (Homo sapiens), sequence (O96013 whole entry, looked up): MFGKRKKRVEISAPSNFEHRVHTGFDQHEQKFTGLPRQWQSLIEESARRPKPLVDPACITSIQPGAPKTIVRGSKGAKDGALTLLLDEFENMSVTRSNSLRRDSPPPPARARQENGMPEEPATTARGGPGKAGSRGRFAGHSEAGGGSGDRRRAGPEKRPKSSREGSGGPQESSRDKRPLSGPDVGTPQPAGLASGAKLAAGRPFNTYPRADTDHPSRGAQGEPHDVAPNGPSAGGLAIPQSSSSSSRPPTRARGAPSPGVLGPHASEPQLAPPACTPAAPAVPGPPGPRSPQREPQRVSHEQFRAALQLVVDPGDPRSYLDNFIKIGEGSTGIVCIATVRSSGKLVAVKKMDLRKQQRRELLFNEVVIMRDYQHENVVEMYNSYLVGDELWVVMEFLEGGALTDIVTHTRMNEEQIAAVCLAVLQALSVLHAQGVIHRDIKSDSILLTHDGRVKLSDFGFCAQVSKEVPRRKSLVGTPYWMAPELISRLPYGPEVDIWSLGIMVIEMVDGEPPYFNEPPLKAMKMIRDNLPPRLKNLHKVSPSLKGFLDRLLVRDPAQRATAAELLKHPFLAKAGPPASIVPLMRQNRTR

[5] = target: RAC-alpha serine/threonine-protein kinase (Homo sapiens) (UniProt P31749); experiment: Inhibition of PKBalpha assessed as residual activity at 10 uM relative to control
[6] = target: Leucine-rich repeat serine/threonine-protein kinase 2 (Homo sapiens, UniProt Q5S007); experiment: Inhibition of wild-type LRRK2 phosphorylation at Ser935 expressed in HEK293 cells at 0.1 to 0.3 uM after 90 mins by immunoblot analysis; assay type: cell-based
Method in brief: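 HEK293 cells stably expressing wild-type GFP-LRRK2 exposed to DMSO or increasing inhibitor concentrations for 90 min. Lysates immunoblotted for LRRK2 phosphorylated at Ser910 and Ser935 and for total LRRK2.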

[7] = target: Leucine-rich repeat serine/threonine-protein kinase 2 (Mus musculus) (UniProt Q5S006); experiment: Inhibition of wild type LRRK2 phosphorylation at Ser910 in mouse 3T3 cells after 90 mins by Western blot analysis; assay type: cell-based
Leucine-rich repeat serine/threonine-protein kinase 2 (Mus musculus), sequence (Q5S006 whole entry): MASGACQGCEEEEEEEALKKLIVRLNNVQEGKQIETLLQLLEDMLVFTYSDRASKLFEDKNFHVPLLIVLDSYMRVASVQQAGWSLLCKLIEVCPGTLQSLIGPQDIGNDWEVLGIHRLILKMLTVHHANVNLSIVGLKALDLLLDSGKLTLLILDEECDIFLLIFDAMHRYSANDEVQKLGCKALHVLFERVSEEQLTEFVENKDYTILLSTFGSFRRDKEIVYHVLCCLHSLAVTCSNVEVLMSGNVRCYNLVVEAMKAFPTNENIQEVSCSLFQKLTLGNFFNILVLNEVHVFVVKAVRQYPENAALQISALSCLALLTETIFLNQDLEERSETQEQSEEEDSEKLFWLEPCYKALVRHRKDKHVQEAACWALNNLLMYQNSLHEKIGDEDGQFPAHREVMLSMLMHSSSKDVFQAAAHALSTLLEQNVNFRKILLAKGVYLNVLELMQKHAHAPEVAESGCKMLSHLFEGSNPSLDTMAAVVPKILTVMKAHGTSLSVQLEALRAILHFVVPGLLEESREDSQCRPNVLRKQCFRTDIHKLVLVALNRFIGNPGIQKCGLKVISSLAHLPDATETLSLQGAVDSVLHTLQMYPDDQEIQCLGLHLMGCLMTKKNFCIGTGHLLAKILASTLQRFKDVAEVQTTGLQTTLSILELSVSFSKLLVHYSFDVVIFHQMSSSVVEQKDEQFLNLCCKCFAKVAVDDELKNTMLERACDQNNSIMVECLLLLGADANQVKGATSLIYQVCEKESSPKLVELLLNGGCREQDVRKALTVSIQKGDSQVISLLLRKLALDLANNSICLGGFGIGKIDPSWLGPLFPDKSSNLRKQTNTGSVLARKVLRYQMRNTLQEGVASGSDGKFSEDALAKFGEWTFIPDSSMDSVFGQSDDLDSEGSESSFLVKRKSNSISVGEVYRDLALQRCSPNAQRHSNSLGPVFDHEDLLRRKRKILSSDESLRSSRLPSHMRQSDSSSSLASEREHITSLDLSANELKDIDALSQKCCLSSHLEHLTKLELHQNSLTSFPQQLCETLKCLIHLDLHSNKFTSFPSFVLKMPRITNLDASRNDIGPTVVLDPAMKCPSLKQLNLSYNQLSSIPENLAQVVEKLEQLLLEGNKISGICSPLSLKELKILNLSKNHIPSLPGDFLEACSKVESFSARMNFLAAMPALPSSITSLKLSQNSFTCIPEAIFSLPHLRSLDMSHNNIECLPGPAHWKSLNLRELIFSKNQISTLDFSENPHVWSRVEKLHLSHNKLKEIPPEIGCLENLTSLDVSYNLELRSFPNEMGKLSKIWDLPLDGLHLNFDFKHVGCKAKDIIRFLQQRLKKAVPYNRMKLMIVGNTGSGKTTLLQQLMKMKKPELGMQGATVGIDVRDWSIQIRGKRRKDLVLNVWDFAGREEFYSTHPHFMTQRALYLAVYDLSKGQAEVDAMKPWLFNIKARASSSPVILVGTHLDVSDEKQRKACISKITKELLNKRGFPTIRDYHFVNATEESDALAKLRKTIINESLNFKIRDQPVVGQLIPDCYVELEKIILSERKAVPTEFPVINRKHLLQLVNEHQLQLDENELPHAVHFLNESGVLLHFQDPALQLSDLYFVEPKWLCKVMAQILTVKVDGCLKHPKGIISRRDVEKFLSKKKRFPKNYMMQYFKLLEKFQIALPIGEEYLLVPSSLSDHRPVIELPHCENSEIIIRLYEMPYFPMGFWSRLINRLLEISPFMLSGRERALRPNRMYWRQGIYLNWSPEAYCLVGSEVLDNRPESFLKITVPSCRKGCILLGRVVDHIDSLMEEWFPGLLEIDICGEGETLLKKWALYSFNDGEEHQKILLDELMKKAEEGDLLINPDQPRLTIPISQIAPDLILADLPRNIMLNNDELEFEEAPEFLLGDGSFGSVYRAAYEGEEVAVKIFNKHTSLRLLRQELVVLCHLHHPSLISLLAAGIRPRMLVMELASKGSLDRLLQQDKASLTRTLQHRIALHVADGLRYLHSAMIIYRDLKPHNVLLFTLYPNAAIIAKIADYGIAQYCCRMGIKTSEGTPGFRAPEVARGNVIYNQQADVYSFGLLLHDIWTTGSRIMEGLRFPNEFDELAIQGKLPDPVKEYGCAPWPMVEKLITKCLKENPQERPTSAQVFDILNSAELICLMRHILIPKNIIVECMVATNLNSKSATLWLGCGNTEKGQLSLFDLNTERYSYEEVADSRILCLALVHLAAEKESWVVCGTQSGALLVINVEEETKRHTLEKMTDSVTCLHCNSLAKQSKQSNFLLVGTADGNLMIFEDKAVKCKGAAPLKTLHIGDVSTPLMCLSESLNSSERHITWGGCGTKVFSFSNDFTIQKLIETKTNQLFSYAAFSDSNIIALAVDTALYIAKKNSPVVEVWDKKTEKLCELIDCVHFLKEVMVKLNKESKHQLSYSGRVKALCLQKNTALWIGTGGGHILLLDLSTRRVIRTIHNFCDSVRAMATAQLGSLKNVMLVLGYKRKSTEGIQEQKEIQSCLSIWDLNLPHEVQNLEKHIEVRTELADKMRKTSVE
Method in brief: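 Mouse Swiss 3T3 cells treated with DMSO or increasing inhibitor concentrations for 90 min. Endogenous LRRK2 in lysates immunoblotted with purified phospho-specific antibodies to Ser910 and Ser935 and with a total LRRK2 antibody. Blots done in duplicate, representative of at least two independent experiments.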

Plasma = experiment: AUClast in Swiss albino mouse plasma at 10 mg/kg, po; assay type: ADME, organism-based; parameters: time 0 - last, dose 10 mg/kg, route oral; conditions: in vivo
Method in brief: (§1)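 Male Swiss Albino mice were given a single dose, either intravenous at 1 mg/kg or oral at 10 mg/kg. AUClast was measured in plasma and in brain. Half-life, plasma clearance, volume of distribution and oral bioavailability were derived from the plasma data.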

[8] = Half life in Swiss albino mouse at 1 mg/kg, iv; assay type: ADME, organism-based; parameters: dose 1 mg/kg, route intravenous; conditions: in vivo; method in brief: as §1
[9] = Volume of distribution at steady state in Swiss albino mouse at 1 mg/kg, iv; assay type: ADME, organism-based; parameters: dose 1 mg/kg, route intravenous; conditions: in vivo, read-out: Vdss
Method in brief: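 Male Swiss Albino mice given a single intravenous dose of 1 mg/kg (oral arm 10 mg/kg). Plasma and brain exposure measured, and steady-state volume of distribution derived from the plasma profile.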

[10] = target: Inhibitor of nuclear factor kappa-B kinase subunit beta (Homo sapiens) (UniProt O14920); experiment: Inhibition of IKKbeta assessed as residual activity at 1 uM relative to control
Inhibitor of nuclear factor kappa-B kinase subunit beta (Homo sapiens), sequence (O14920 whole entry): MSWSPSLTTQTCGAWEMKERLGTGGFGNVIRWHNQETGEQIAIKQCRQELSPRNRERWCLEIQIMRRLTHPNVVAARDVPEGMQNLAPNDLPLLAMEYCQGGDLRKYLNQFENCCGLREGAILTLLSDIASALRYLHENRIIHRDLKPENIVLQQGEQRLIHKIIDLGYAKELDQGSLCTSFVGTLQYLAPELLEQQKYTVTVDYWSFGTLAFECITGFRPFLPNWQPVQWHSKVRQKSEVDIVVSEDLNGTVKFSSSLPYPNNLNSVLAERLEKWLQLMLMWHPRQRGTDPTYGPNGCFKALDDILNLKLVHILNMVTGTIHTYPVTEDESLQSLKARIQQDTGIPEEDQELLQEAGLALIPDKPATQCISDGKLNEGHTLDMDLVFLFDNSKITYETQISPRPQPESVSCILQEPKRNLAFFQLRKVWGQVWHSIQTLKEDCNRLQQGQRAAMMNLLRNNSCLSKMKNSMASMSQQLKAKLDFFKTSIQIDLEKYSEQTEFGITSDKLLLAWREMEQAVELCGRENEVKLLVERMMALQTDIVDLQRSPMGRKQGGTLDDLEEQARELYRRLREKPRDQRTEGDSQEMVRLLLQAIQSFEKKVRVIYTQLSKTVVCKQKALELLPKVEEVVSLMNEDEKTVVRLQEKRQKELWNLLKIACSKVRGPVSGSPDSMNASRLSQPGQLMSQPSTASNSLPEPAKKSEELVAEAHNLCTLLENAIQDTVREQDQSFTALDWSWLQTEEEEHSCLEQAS

Dual specificity tyrosine-phosphorylation-regulated kinase 2 (Homo sapiens), sequence (Q92630 whole entry): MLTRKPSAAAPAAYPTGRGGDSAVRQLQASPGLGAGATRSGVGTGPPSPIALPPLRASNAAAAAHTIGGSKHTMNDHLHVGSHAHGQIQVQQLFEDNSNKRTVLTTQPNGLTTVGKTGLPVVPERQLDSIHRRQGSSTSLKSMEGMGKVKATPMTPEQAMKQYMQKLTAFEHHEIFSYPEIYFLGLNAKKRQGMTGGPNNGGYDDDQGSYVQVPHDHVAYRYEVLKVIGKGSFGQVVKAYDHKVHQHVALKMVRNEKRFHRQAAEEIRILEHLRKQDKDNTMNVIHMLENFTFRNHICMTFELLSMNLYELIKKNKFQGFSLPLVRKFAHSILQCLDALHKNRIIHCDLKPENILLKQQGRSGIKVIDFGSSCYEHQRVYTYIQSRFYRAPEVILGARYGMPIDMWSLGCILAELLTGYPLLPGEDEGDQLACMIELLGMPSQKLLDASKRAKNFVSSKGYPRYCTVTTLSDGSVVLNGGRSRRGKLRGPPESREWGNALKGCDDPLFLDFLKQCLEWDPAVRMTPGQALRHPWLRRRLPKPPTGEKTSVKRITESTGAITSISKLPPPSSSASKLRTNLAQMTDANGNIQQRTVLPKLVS

COc1cc(N2CCC(N3CCN(C)CC3)CC2)ccc1Nc1ncc(Cl)c(Nc2ccccc2S(=O)(=O)C(C)C)n1 [TAE-684]
Activity [1]: 106% | Activity [2]: 30% | Activity [3]: 60% | Activity [4]: 44% | Activity [5]: 109% | inhibition [6]: Active | inhibition [7]: Dose-dependent effect | AUClast (Plasma): 6374 ng·h/mL | half-life [8]: 11.3 h | Vd [9]: 14.5 L/kg | Activity [10]: 98%
